Experimental data reported in article PMC8882712 (Cell chemical biology, 2021).
Values belong to the molecule of their own block, whether it stands above or below them.

How the values were obtained:
cancer cells = details: ref Bottcher et al., 2019; cited from earlier work
[1] = system: EOL-1, RS4;11 and MM1.S cells; test: Cell growth inhibition assay; assay type: cell-based, human; details: for EC50: Homo sapiens, 192 h, read-out: EC50 (growth inhibition)
Procedure, shortened: (§1)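 Cells were kept in RPMI 1640 with 10% FBS and 1% penicillin/streptomycin. 0.5 million cells per well were seeded in triplicate and treated with various final compound concentrations, with compound-containing medium renewed every two days. Cultures were diluted to stay below 1×10^6/mL and counted automatically every two days. EC50 came from nonlinear regression over at least three experiments, given as mean ± SD.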

EOL-1 and MM1.S cells [2] = test: Colony formation assay; assay type: cell-based, human; details: 2.5 μM
Procedure, shortened: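 20,000 cells per well were plated in triplicate. Medium containing compound or vehicle was replaced every four days. After 4 weeks, wells were stained with 100 μg/mL iodonitrotetrazolium chloride, and colonies were counted after overnight incubation.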

NSD3S = molecular target: T1, NSD3S (Homo sapiens, UniProt Q9BZ95); test: Immunoblotting for NSD3S in 293FT cells; assay type: cell-based; details: 48-hour treatment; for NSD3 degradation (immunoblot): 293FT cells, indicated concentrations
T1 sequence (Q9BZ95 1-645 isoform Q9BZ95-3): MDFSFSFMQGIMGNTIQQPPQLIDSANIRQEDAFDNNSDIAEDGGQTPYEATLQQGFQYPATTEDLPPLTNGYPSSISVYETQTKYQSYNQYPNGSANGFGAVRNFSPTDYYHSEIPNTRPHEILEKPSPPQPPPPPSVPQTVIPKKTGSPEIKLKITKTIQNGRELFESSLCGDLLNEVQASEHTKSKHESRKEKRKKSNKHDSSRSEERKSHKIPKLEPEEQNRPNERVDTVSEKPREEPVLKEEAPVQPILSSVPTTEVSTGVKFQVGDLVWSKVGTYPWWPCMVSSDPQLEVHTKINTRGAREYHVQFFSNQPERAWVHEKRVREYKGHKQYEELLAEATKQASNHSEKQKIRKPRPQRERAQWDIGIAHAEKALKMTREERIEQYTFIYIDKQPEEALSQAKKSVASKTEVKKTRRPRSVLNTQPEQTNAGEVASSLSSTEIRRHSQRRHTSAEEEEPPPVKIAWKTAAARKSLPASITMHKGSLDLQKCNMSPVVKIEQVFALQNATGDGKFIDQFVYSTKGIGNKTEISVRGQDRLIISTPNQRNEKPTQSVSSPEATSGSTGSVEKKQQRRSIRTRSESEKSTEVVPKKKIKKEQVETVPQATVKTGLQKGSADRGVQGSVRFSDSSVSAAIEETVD
Procedure, shortened: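 293FT cells were grown in DMEM with 10% FBS and 1% penicillin/streptomycin. NSD3 was detected by western blot with rabbit anti-NSD3 antibody, using rabbit anti-GAPDH as loading control and HRP-linked secondary antibodies.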

NSD3 [3] = molecular target: T2, NSD3 (Homo sapiens, UniProt Q9BZ95); test: Immunoblotting for NSD3 degradation in hematological cancer cells; assay type: cell-based
T2 sequence (Q9BZ95 1-645 isoform Q9BZ95-3): T1 sequence (Q9BZ95 1-645 isoform Q9BZ95-3)

EOL-1 cells = test: Mass spectrometry-based global proteomic profiling; assay type: cell-based, human; details: 2.5 μM, 30 hours, more than 5,000 proteins detected
EOL-1 and MM1.S cells [4] = test: Apoptosis induction; assay type: cell-based, human; details: 2.5 μM, four-day treatment
Procedure, shortened: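 EOL-1 and MM1.S cells were grown in RPMI 1640 with 10% FBS and 1% penicillin/streptomycin. Lines were authenticated by genetic fingerprinting and screened monthly for mycoplasma. Apoptosis was assessed by western blot with rabbit anti-cleaved caspase-3 and anti-cleaved caspase-7 antibodies, detected with an HRP-linked anti-rabbit IgG secondary.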

NSD3 [5] = molecular target: T2, NSD3; test: Ubiquitination assay of Flag-tagged NSD3S in 293FT cells; assay type: cell-based; details: 293FT cells expressing Flag-tagged NSD3S, 48-hour treatment
cMyc [6] = test: Immunoblotting for cMyc protein levels; assay type: cell-based, human
Procedure, shortened: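 cMyc was detected by western blot with rabbit anti-cMyc antibody, using rabbit anti-GAPDH as loading control. VHL status was checked with mouse anti-VHL. VHL was knocked out by CRISPR/Cas9 and compared with WT cells. EOL-1 and MM1.S cells were grown in RPMI 1640 and 293FT cells in DMEM, each with 10% FBS and 1% penicillin/streptomycin.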

[7] = system: CBLB, IFITM1, SELL and MAP7; test: RT-qPCR and western blots of NSD3-upregulated gene targets; assay type: cell-based, human; details: EOL-1 or MM1.S cells, 2.5 μM, 48 hours, compared to BI-9321 and MS9715N
Procedure, shortened: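 For mRNA, RT-qPCR relative expression was calculated by the 2−ΔΔCT method and normalized to the mean of beta-actin. For protein, western blots used rabbit anti-CBLB and rabbit anti-IFITM1 antibodies with rabbit anti-GAPDH as loading control. Cells were grown in RPMI 1640 with 10% FBS.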

K562 cells = test: Cell growth inhibition assay in K562 cells; assay type: cell-based, human; details: 2.5 μM, ten days
Procedure, shortened: as §1

cMyc [8] = test: cMyc ubiquitination assay in EOL-1 cells; assay type: cell-based, human; details: 2.5 μM, 48-hour treatment
Procedure, shortened: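 Lysates were heat-denatured 5 min at 95°C, diluted with EBC, sonicated and cleared. Immunoprecipitation with antibody ran overnight at 4°C, then protein A/G magnetic beads for 3 h at 4°C. Blots were probed with mouse anti-ubiquitin.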

NSD3 PWWP1 domain = molecular target: T3, NSD3 PWWP1 domain (Homo sapiens, UniProt Q9BZ95); test: Isothermal titration calorimetry; assay type: binding
T3 sequence (Q9BZ95 247-402): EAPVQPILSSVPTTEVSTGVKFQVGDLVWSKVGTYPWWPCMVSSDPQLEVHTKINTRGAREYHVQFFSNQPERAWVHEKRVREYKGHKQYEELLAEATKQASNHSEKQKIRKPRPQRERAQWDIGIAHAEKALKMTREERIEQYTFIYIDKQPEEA

SMILES: Cc1cc(CN)cc(C)c1-c1ncn(C)c1-c1ccnc2cc(F)ccc12 [BI-9321, reference compound]
killing of cancer cells (cancer cells): does not lead to effective killing of cancer cells | EC50 [1]: > 10 µM | colony-forming capabilities (EOL-1 and MM1.S cells [2]): little or no effect

NSD3 degradation (immunoblot) (NSD3S): failed to degrade NSD3
SMILES: Cc1cc(CNCCCC(=O)NCCOCCOCCNc2cccc3c2C(=O)N(C2CCC(=O)NC2=O)C3=O)cc(C)c1-c1ncn(C)c1-c1ccnc2cc(F)ccc12 (stereo not drawn) [Compound 1, N-(2-(2-(2-((2-(2,6-dioxopiperidin-3-yl)-1,3-dioxoisoindolin-4-yl)amino)ethoxy)ethoxy)ethyl)-4-((4-(5-(7-fluoroquinolin-4-yl)-1-methyl-1H-imidazol-4-yl)-3,5-dimethylbenzyl)amino) butanamide]

NSD3 degradation (immunoblot) (NSD3S): failed to degrade NSD3
SMILES: Cc1cc(CNCCCC(=O)NCCCCCNc2cccc3c2C(=O)N(C2CCC(=O)NC2=O)C3=O)cc(C)c1-c1ncn(C)c1-c1ccnc2cc(F)ccc12 (stereo not drawn) [Compound 2, N-(5-((2-(2,6-dioxopiperidin-3-yl)-1,3-dioxoisoindolin-4-yl)amino)pentyl)-4-((4-(5-(7-fluoroquinolin-4-yl)-1-methyl-1H-imidazol-4-yl)-3,5-dimethylbenzyl)amino)butanamide]

SMILES: Cc1cc(CNCCCC(=O)NCCCCCCCCC(=O)N[C@H](C(=O)N2C[C@H](O)C[C@H]2C(=O)NCc2ccc(-c3scnc3C)cc2)C(C)(C)C)cc(C)c1-c1ncn(C)c1-c1ccnc2cc(F)ccc12 [Compound 5, (2S,4R)-1-((S)-2-(9-(4-((4-(5-(7-fluoroquinolin-4-yl)-1-methyl-1H-imidazol-4-yl)-3,5-dimethylbenzyl)amino)butanamido)nonanamido)-3,3-dimethylbutanoyl)-4-hydroxy-N-(4-(4-methylthiazol-5-yl)benzyl)pyrrolidine-2-carboxamide]
NSD3 degradation (immunoblot) (NSD3S): clearly induced NSD3 degradation at 10–40 μM

SMILES: Cc1cc(CNCCCC(=O)NCCCCNC(=O)C[C@H](NC(=O)[C@@H]2C[C@@H](O)CN2C(=O)[C@@H](NC(=O)C2(F)CC2)C(C)(C)C)c2ccc(-c3scnc3C)cc2)cc(C)c1-c1ncn(C)c1-c1ccnc2cc(F)ccc12 [Compound 6, (2S,4R)-1-((S)-2-(1-fluorocyclopropane-1-carboxamido)-3,3-dimethylbutanoyl)-N-((S)-3-((4-(4-((4-(5-(7-fluoroquinolin-4-yl)-1-methyl-1H-imidazol-4-yl)-3,5-dimethylbenzyl)amino)butanamido)butyl)amino)-1-(4-(4-methylthiazol-5-yl)phenyl)-3-oxopropyl)-4-hydroxypyrrolidine-2-carboxamide]
NSD3 degradation (immunoblot) (NSD3S): did not lead to effective degradation of NSD3

Dmax (NSD3 [3]; MOLM-13, read-out: maximum degradation (Dmax)): > 80% | DC50 (NSD3 [3]; read-out: half-maximal degradation concentration (DC50), MOLM13 cells, 48-hour treatment, mean ± SD from three independent experiments): 4.9 ± 0.4 µM | EC50 [1]: 2 to 4 µM
SMILES: Cc1cc(CNCCCC(=O)NCCCCCCCCC(=O)N[C@H](C(=O)N2C[C@H](O)C[C@H]2C(=O)N[C@@H](C)c2ccc(-c3scnc3C)cc2)C(C)(C)C)cc(C)c1-c1ncn(C)c1-c1ccnc2cc(F)ccc12 [MS9715, (2S,4R)-1-((S)-2-(9-(4-((4-(5-(7-fluoroquinolin-4-yl)-1-methyl-1H-imidazol-4-yl)-3,5-dimethylbenzyl)amino)butanamido)nonanamido)-3,3-dimethylbutanoyl)-4-hydroxy-N-((S)-1-(4-(4-methylthiazol-5-yl)phenyl)ethyl)pyrrolidine-2-carboxamide]
concentration-dependent depletion of cellular NSD3S (NSD3 [3]; EOL-1, MM1.S and MOLM13 cells, 48-hour treatment): concentration-dependent depletion of cellular NSD3S | depletion of NSD3S and NSD3L isoforms (NSD3 [3]; EOL-1 and MM1.S cells): led to depletion of both NSD3S and NSD3L isoforms | time-dependent NSD3S degradation (NSD3 [3]; EOL-1 and MM1.S cells, 2.5 μM): significant degradation occurring at as early as 24 hours | proteome-wide selectivity (significantly downregulated proteins) (EOL-1 cells): NSD3 was the only protein showing significant downregulation | induction of apoptosis (EOL-1 and MM1.S cells [4]): induced a prominent increase of apoptosis | ubiquitination of cellular NSD3 (NSD3 [5]): induced ubiquitination of cellular NSD3 in a concentration-dependent manner | protein levels of cMyc (cMyc [6]; EOL-1 and MM1.S cells, 2.5 μM, 48 hours): significant decrease in the protein levels of cMyc | cMyc depletion in VHL-deficient cells (cMyc [6]; VHL-deficient EOL-1 and 293FT cells relative to WT, 48-hour treatment): almost completely diminished | NSD3 degradation in VHL knockout cells (NSD3S; 293FT cells with CRISPR/Cas9-mediated KO of VHL vs WT): abrogated the MS9715-mediated NSD3 degradation | suppression of expression of CBLB, IFITM1, SELL and MAP7 [7]: superior effect | growth inhibitory activity ([1]; 2.5 μM, ten days, EOL-1, MM1.S and RS4;11 cells): effectively inhibited the growth | growth inhibitory activity (K562 cells): little growth inhibitory effect | ubiquitination of cellular cMyc (cMyc [8]): significantly enhanced | colony-forming capabilities (EOL-1 and MM1.S cells [2]): drastically decreased colony-forming capabilities

Kd (NSD3 PWWP1 domain): 1.62 ± 0.33 µM | EC50 [1]: > 10 µM
SMILES: Cc1cc(CNCCCC(=O)NCCCCCCCCC(=O)N[C@H](C(=O)N2C[C@@H](O)C[C@@H]2C(=O)N[C@@H](C)c2ccc(-c3scnc3C)cc2)C(C)(C)C)cc(C)c1-c1ncn(C)c1-c1ccnc2cc(F)ccc12 [MS9715N, (2R,4S)-1-((S)-2-(9-(4-((4-(5-(7-fluoroquinolin-4-yl)-1-methyl-1H-imidazol-4-yl)-3,5-dimethylbenzyl)amino)butanamido)nonanamido)-3,3-dimethylbutanoyl)-4-hydroxy-N-((S)-1-(4-(4-methylthiazol-5-yl)phenyl)ethyl)pyrrolidine-2-carboxamide]
colony-forming capabilities (EOL-1 and MM1.S cells [2]): little or no effect
